A short description of data set [1]: Aqueous solubility of the compound. Conditions: water (aqueous). It is filed as physicochemical.
The nature of data set [2]: Anticataract activity against FeCl3/H2O2-induced cataract in rabbit lens assessed as absence of opacificaion at 0.5 mM treated 1 hr before FeCl3/H2O2 challenge measured after 24 hrs. Format: functional, Oryctolagus cuniculus, Lens of camera-type eye.
The nature of data set [3]: Anticataract activity against FeCl3/H2O2-induced cataract in rabbit lens assessed as slight degree of opacificaion at 0.5 mM treated 1 hr before FeCl3/H2O2 challenge measured after 24 hrs. Format: functional, Oryctolagus cuniculus, Lens of camera-type eye.
Data set [4] can be described thus: Anticataract activity against FeCl3/H2O2-induced cataract in rat lens assessed as extensive mature nuclear opacity at 0.5 mM treated 1 hr before FeCl3/H2O2 challenge measured after 24 hrs. It is filed as functional, Lens of camera-type eye. An outline of the steps:
(§1)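 Isolated rat lenses were cultured in DMEM and challenged with FeCl3 (0.02%) plus H2O2 (0.5%). Compounds were added at 0.5 mM to the medium of transparent lenses, with a challenged, untreated control. Lenses were scored as the percentage at each opacification grade (−, +, ++, +++).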

Data set [5] can be described thus: Anticataract activity against FeCl3/H2O2-induced cataract in rat lens assessed as slight degree of opacificaion at 0.5 mM treated 1 hr before FeCl3/H2O2 challenge measured after 24 hrs. Format: functional, Lens of camera-type eye. An outline of the steps:
as §1

Data set [6] can be described thus: Anticataract activity against FeCl3/H2O2-induced cataract in rabbit lens assessed as extensive mature nuclear opacity at 0.5 mM treated 1 hr before FeCl3/H2O2 challenge measured after 24 hrs. It is filed as functional, Oryctolagus cuniculus, Lens of camera-type eye.
The nature of data set [7]: Anticataract activity against FeCl3/H2O2-induced cataract in rat lens assessed as absence of opacificaion at 0.5 mM treated 1 hr before FeCl3/H2O2 challenge measured after 24 hrs. It is filed as functional, Lens of camera-type eye. An outline of the steps:
as §1

The nature of data set [8]: Anticataract activity against FeCl3/H2O2-induced cataract in rat lens assessed as middle degree of opacificaion at 0.5 mM treated 1 hr before FeCl3/H2O2 challenge measured after 24 hrs. Format: functional, Lens of camera-type eye. The essentials:
as §1

A short description of data set [9]: Anticataract activity against FeCl3/H2O2-induced cataract in rabbit lens assessed as middle degree of opacificaion at 0.5 mM treated 1 hr before FeCl3/H2O2 challenge measured after 24 hrs. It is filed as functional, Oryctolagus cuniculus, Lens of camera-type eye.

Values after ≈ are worked out from the molar mass of the structure shown.

As a reminder, the solubility is the dissolved amount per volume that the medium holds. Low values mean little dissolved substance, high ones much dissolved substance.

As to `Cc1ccc(Cn2nc(OC(C(=O)O)C(=O)O)c3ccccc32)cc1.NCCCC[C@H](N)C(=O)O`, in data set [1], the concentration in solution (solubility) was 57.4 mg/mL.
On the same count and under the same terms, the result for `O=C([O-])C(Oc1nn(Cc2cccc(Cl)c2)c2ccccc12)C(=O)[O-].[Na+].[Na+]` reads 1.2 mg/mL.
For the compound `NCCCC[C@H](N)C(=O)O.O=C(O)C(Oc1nn(Cc2cccc(Cl)c2)c2ccccc12)C(=O)O`, the Activity in data set [2] came out at 0%; in data set [3], 0%; in data set [4], 15%; in data set [5] it was 55%; in data set [6], 65%; in [7], 0%. Further, the Activity is 30% in data set [8] and 35% in [9]. In data set [1], this compound yielded a solubility of 195 mg/mL.
In the case of `N[C@@H](Cc1c[nH]cn1)C(=O)O.O=C(O)C(Oc1nn(Cc2cccc(Cl)c2)c2ccccc12)C(=O)O`, the concentration in solution in data set [1] (solubility) came to 115 mg/mL.
Compound `O=C(O)C(Oc1nn(Cc2ccccc2)c2ccccc12)C(=O)O` showed a solubility in data set [1] of less than 1 mg/mL.
For `O=C(O)COc1nn(Cc2ccccc2)c2ccccc12` [BENDAZAC], in data set [1], the solubility is less than 1 mg/mL.
Still for that read-out and setting: the result for `NCCCC[C@H](N)C(=O)O.O=C(O)C(Oc1nn(Cc2ccc(Cl)cc2)c2ccccc12)C(=O)O` reads 312 mg/mL.
Take `O=C([O-])C(Oc1nn(Cc2ccccc2)c2ccccc12)C(=O)[O-].[K+].[K+]`: the Activity stood at 0% in data set [2]; 30% in data set [3]; 50% in data set [4]; 0% in [5]; 30% in [6]; 0% in data set [7]. In addition, the figures for the Activity in [8] and in data set [9] were 50% and 40%, respectively. Besides, in data set [1], the solubility was 2.2 mg/mL.
`O=C([O-])C(Oc1nn(Cc2ccc(Cl)cc2)c2ccccc12)C(=O)[O-].[Na+].[Na+]` registered a solubility in [1] of less than 1 mg/mL.
In turn, `O=C([O-])C(Oc1nn(Cc2cccc(Cl)c2)c2ccccc12)C(=O)[O-].[K+].[K+]` registered a solubility in data set [1] of less than 1 mg/mL.
On the same count and under the same terms, then `O=C([O-])C(Oc1nn(Cc2cccc(F)c2)c2ccccc12)C(=O)[O-].[K+].[K+]`, with 2.4 mg/mL.
Still for that read-out and setting: then `Cc1ccc(Cn2nc(OC(C(=O)O)C(=O)O)c3ccccc32)cc1.N[C@@H](Cc1c[nH]cn1)C(=O)O`, with 71 mg/mL.
Same read-out and setting: the result for `O=C([O-])C(Oc1nn(Cc2ccc(Cl)cc2)c2ccccc12)C(=O)[O-].[K+].[K+]` reads less than 1 mg/mL.
Compound `NCCCC[C@H](N)C(=O)O.O=C(O)C(Oc1nn(Cc2cccc(F)c2)c2ccccc12)C(=O)O` showed a solubility in [1] of 134 mg/mL. Also, the Activity in data set [4] is given as 0%; in [5], 55%; in [7], 0%; in data set [8] it was 45%.
In data set [1], `O=C(O)C(Oc1nn(Cc2ccc(Cl)cc2)c2ccccc12)C(=O)O` gave a solubility of less than 1 mg/mL.
For the compound `NCCCC[C@H](N)C(=O)O.O=C(O)C(Oc1nn(Cc2ccccc2)c2ccccc12)C(=O)O`, the Activity in data set [2] is 0%; in data set [3], 30%; in [4] it was 15%; in data set [5], 15%; in [6], 35%; in data set [7], 0%. Further, the Activity worked out at 70% in data set [8] and 35% in [9]. For the same compound, the concentration in solution in data set [1] (solubility) was 123 mg/mL.
As to `Cc1ccc(Cn2nc(OC(C(=O)O)C(=O)O)c3ccccc32)cc1`, the solubility in [1] was less than 1 mg/mL.
The same measure, in the same setting: the result for `Cc1ccc(Cn2nc(OC(C(=O)[O-])C(=O)[O-])c3ccccc32)cc1.[K+].[K+]` reads less than 1 mg/mL.
The compound `O=C(O)C(Oc1nn(Cc2cccc(F)c2)c2ccccc12)C(=O)O` displayed a solubility in [1] of 2 mg/mL (≈ 5.81 mM).
Still for that read-out and setting: then `N[C@@H](Cc1c[nH]cn1)C(=O)O.O=C(O)C(Oc1nn(Cc2cccc(F)c2)c2ccccc12)C(=O)O`, with 56.6 mg/mL; and `N[C@@H](Cc1c[nH]cn1)C(=O)O.O=C(O)C(Oc1nn(Cc2ccc(Cl)cc2)c2ccccc12)C(=O)O`, with 51 mg/mL; and `O=C(O)C(Oc1nn(Cc2cccc(Cl)c2)c2ccccc12)C(=O)O`, with less than 1 mg/mL.
`Cc1ccc(Cn2nc(OC(C(=O)[O-])C(=O)[O-])c3ccccc32)cc1.[Na+].[Na+]` registered a solubility in data set [1] of less than 1 mg/mL.

(Values after ChEMBL document CHEMBL1156952, “Synthesis and biological evaluations of novel bendazac lysine analogues as potent anticataract agents” (Bioorg Med Chem Lett, 2010).)
